Source: PubChem BioAssay (The Scripps Research Institute Molecular Screening Center)
Compounds with a hit are over-represented: about 1.8% of the library has one in this group of screens.
CHRM4 agonist: agonists of human muscarinic M4 receptor (CHRM4). activation, % at 3 µM. P08173. hit rate 0.14% among 360,000. CHO-K1 hM4/Gqi5, Fluo-8 calcium fluorescence; vehicle 0%, full acetylcholine response 100%;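 active = activation above the run mean over all test wells plus 3 SD, cut at about 32% in these data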;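 also: peak over basal fluorescence ratio per well then scaled between controls; 0% = DMSO wells and 100% = acetylcholine at EC100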
Target sequence (P08173 whole entry, looked up): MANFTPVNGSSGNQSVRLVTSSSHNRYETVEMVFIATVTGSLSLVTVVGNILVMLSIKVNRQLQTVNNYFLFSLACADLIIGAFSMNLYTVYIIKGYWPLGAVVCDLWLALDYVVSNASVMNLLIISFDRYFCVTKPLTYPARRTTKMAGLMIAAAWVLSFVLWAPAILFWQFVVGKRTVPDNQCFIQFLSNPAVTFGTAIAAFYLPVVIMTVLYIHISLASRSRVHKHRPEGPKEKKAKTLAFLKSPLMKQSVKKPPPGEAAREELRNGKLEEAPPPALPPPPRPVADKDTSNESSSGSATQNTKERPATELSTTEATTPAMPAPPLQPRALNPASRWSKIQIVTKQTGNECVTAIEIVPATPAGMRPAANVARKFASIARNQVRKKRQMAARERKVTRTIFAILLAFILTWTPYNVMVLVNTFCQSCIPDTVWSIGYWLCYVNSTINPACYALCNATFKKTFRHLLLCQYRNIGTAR
M5 PAM: CHRM5 positive allosteric modulation; P08912; CHO-K1 hM5, Fluo-8 calcium, ACh EC20 PAM; 0% = ACh EC20, 100% = ACh EC100; activation, % at 3 µM; hit rate 0.3% among 360,000; AID 624038;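 active = activation above the run cutoff, the mean activation of all test compounds plus 3 SD, cut at about 18% in these data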
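Assay system – human M5 receptor in CHO-K1 cells · Read-out – % activation, ACh-normalized · Technique – Fluo-8 calcium fluorescence · Dosing – single-point, 3 µM nominal · Incubation – Fluo-8 loading 80 min at 37 °C plus 30 min room temperature · Repeats – singlicate, one well per test compound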
M4 PAM: potentiates acetylcholine response at human M4 receptor. P08173. CHO-K1 hM4/Gqi5, Fluo-8 calcium fluorescence, ACh EC20; 0% = ACh EC20, 100% = maximal ACh. activation, % at 3 µM. hit rate 0.4% among 360,000. AID 624126;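 active = activation above its plate's cutoff, the mean activation of sample wells plus 3 SD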
M5 ag: CHRM5 agonism in calcium assay | hit rate 0.19% among 360,000 | AID 624037 | P08912 | activation, % at 3 µM | CHO-K1 hM5 cells, Fluo-8 calcium fluorescence; 0% DMSO wells, 100% maximal acetylcholine response;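 active = activation above the run's mean over test compounds plus 3 SD, cut at about 23% in these data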;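 also: signal is peak over basal fluorescence ratio across the kinetic read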
M5 antag: blocks acetylcholine activation of human M5 receptor; P08912; AID 624040; CHO-hM5 cells, Fluo-8 calcium fluorescence, ACh EC80; hit rate 0.59% among 360,000; inhibition, % at 3 µM;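 active = inhibition above a per-plate cutoff, the mean of that plate's test compounds plus 3 SD, cut at about 27% in these data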;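 also: 0% = acetylcholine EC80 with DMSO and 100% = DMSO without agonist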
M4 antag: antagonists of human muscarinic M4 receptor (CHRM4); CHO-hM4 cells, ACh EC80, Fluo-8 calcium fluorescence; inhibition, % at 3 µM; hit rate 0.73% among 360,000;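 active = inhibition above its plate's cutoff, the mean inhibition of sample wells plus 3 SD, cut at about 27% in these data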;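 also: 0% = acetylcholine EC80 with DMSO and 100% = DMSO without agonist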
The depositor's hits bear a star; ! = not confirmed by another sample.

SMILES | CHRM4 agonist | M5 PAM | M4 PAM | M5 ag | M5 antag | M4 antag
CN(C)CCCn1c(=O)n(Cc2ccco2)c(=O)c2c3c(sc21)CCCCC3 | 1 | 18* | -7 | -3 | -9 | -1
COc1ccc(C(=O)NC(=S)Nc2ccc(N3CCN(C(C)=O)CC3)cc2)cc1[N+](=O)[O-] | 3 | -5 | 12 | 2 | 7 | 8
O=C(NCCCNC(=O)c1cnccn1)c1ccc(Cl)c(Cl)c1 | -3 | -9 | -14 | -1 | 27 | 60*
COC(=O)C1(C(=O)OC)c2ccccc2N(S(=O)(=O)c2ccc(C)cc2)C1CC(C)=O (stereo unspecified) | 2 | -4 | 10 | -1 | 10 | -3
N#CC1(NC(=O)COC(=O)Cn2[nH]c(=O)c3ccccc3c2=O)CCCCC1 | 1 | 10 | -5 | -4 | -3 | 5
O=C(Nc1ccccc1N1CCOCC1)c1cc(-c2ccco2)nc2ccccc12 | 13 | -17 | -18 | 3 | 25 | 35*
O=C(CO)c1c[nH]c2ccccc12 | 2 | 2 | 0 | 1 | 1 | -2
OCCC1CN(Cc2c(F)cccc2Cl)CCN1C1CCCCC1 (stereo unspecified) | 0 | 11 | -26 | -9 | -4 | 5
CS(=O)(=O)c1cccc(NC(=O)C2CCCN2S(=O)(=O)c2ccc(F)cc2)c1 (stereo unspecified) | 2 | -4 | -1 | -1 | 9 | 4
COc1ccc(Cn2cc(CN3CC(N4CCN(C5CCN(C)CC5)CC4)CS3(=O)=O)nn2)cc1 (stereo unspecified) | 2 | 0 | 4 | -2 | -3 | -25
O=C(NCc1ccc(F)cc1)C1CCCN(S(=O)(=O)c2cccc3nonc23)C1 (stereo unspecified) | 3 | 20* | 7 | 3 | -26 | -13
CCN(CC)CCCCCOc1ccccc1OC | 2 | 2 | 2 | -5 | -2 | 7
COc1ccc(C=C(C(C)=O)C(=O)c2ccccc2)cc1 | 1 | -1 | -3 | -6 | 8 | 13
CCCCN(Cc1ccco1)C(=O)C1CCCN(c2ncnc3c2nc2n3CCCCC2)C1 (stereo unspecified) | 2 | -1 | 3 | -7 | 9 | -3
C#CCOCCOCCOCCNc1nc(N2CCN(C(=O)CCCCCCCCCCNC(=O)Cn3cc(CCCCCN)nn3)CC2)nc(N2CCN(C(=O)CCCCCCCCCCNC(=O)[C@H]([C@@H](C)CC)n3cc(CCCCN=C(N)N)nn3)CC2)n1 | -1 | -16 | -15 | -9 | 14 | 41*
CCOc1cc(CNCc2cccnc2)cc(Br)c1OCC(N)=O | 0 | -3 | -4 | -2 | 6 | 14
CCCS(=O)(=O)NC(=O)C1(C)CCCN(C(=O)c2ccc3ccccc3c2)C1 (stereo unspecified) | 1 | 3 | 17* | 1 | -3 | -6
Cc1cc2c(cc1C)N(C(=O)CSc1nncn1C)C(C)(C)c1ssc(=S)c1-2 | -3 | -23 | -11 | -7 | 34* | 11
COc1ccc2c(c1)CCc1sc(NC(=O)c3ccco3)nc1-2 | 2 | 2 | 28* | 11 | -10 | -30
N#Cc1ccc(OCC(O)CN2CCN(C(c3ccccc3)c3ccccc3)CC2)cc1 (stereo unspecified) | 0 | -18 | -19 | -6 | 37* | 32*
Cc1sc2nc(C3CC3)nc(N3CCN(C(=O)c4ccc(F)cc4)CC3)c2c1C | 3 | 1 | 18* | -5 | 14 | -10
O=C1c2cccc3c([N+](=O)[O-])ccc(c23)C(=O)N1c1ccccn1 | 1 | -4 | -6 | -7 | 28* | 15
COc1ccc(CC2(CO)CCN(C(C)Cc3ccc(Cl)cc3)CC2)cc1 (stereo unspecified) | 5 | -2 | -20 | -3 | 3 | 13
CNC(=O)c1cc(C(=O)c2ccc(C(F)(F)F)cc2)c[nH]1 | 4 | -6 | -16 | 2 | 5 | 43*
CCCC1NC(=O)c2cccnc2-n2c1nc1cc(C)cc(C)c1c2=O (stereo unspecified) | -1 | 0 | 0 | -3 | 7 | -1
SMILES | CHRM4 agonist | M5 PAM | M4 PAM | M5 ag | M5 antag | M4 antag
Cc1ccc(NC(=O)c2ccc3c(c2)[nH]c(=O)n3C(C)C)cc1 | 5 | -16 | -9 | -1 | 28* | 1
Cc1ccc2nc(-c3ccc(Cl)cc3)c(Cc3cccc(Cl)c3)n2c1 | -1 | -20 | -4 | -6 | 1 | -3
Cc1nc2sc(C(=O)c3ccccc3)c(N)c2c(C)c1C | 69* | -2 | 13 | 0 | -4 | 67*
O=C(CSc1nnc(CNc2ccc(F)cc2)o1)c1ccccc1 | 4 | 6 | 23* | -2 | -2 | -21
CCN(CC)CCOCCOC(=O)C1(c2ccccc2)CCCC1 | 2 | -19 | -17 | -1 | 96* | 91*
CCOc1ncccc1C(=O)Nc1ccc2c(C)cc(=O)oc2c1 | 1 | 22* | 6 | -7 | -4 | 7
O=C1/C(=C\c2ccccc2)CN(C(=O)CCN2CCCCC2)C/C1=C/c1ccccc1 | 4 | -3 | -10 | -10 | 8 | 20
CN(C)CCOc1ccc(-c2c(-c3ccsc3)sc3ccccc23)cc1 | 3 | -3 | 4 | -2 | 11 | 20
CCOC(=O)/C(=C/C=C1\Sc2cc(C)c(C)cc2N1CC)C(C)=O | 24 | 0 | -4 | 12 | 11 | 11
Cn1c(SCc2ccccc2)nc2ccsc2c1=O | 15 | -21 | -15 | 3 | 30* | 14
CCC/C(O)=C1\C(=O)CC(C)(C)CC1=Nc1ccc(OC)cc1 | -2 | 6 | -2 | -1 | 4 | 0
ClC(Cl)(Cl)c1nc2ccccc2n2nncc12 | 1 | -1 | -4 | -5 | 14 | 18
COCCN(C(=O)COC(=O)CCc1ccccc1)c1c(N)n(Cc2ccccc2)c(=O)[nH]c1=O | 0 | 1 | 5 | 1 | 2 | -3
Cc1sc2ncnc(NCC3COc4ccccc4O3)c2c1C (stereo unspecified) | 11 | -17 | -12 | 1 | 38* | 32*
CCCCCCCCCCOC(=O)Cn1c(COc2ccc(OC)cc2)[n+](C)c2ccccc21 | 1 | -14 | -13 | -7 | 28*! | 32*!
Cc1cc(/C=N/n2cnnc2)c(C)n1-c1ccc(OCc2ccccc2F)cc1 | 8 | -21 | -15 | -1 | 29* | 31*
COc1ccc(C(=O)OC2C(OC)OCC(O)C2O)cc1 (stereo unspecified) | 1 | 6 | 4 | 1 | 8 | -9
Cc1cccc(NC(=O)CSCc2nc3c(nnn3Cc3ccc(F)cc3)c(=O)[nH]2)c1C | 1 | 3 | 0 | 0 | 6 | -1
COc1ccc(C(=O)/C=C2/C(=O)Nc3ccccc32)cc1 | 8 | 11 | -10 | 12 | 8 | 4
OC(C#CCN1CCCC1)(c1ccccc1)c1ccccc1 | 1 | -17 | -18 | -7 | 99* | 98*
